From PubChem BioAssay AID624306 (The Scripps Research Institute Molecular Screening Center, 2012) come the findings set out here.

The source made the active and inactive calls.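 Rule for the calls: active = inhibition of insulin-degrading enzyme persists after dilution, judged irreversible; inactive = inhibition lost or reduced after dilution, judged reversible.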

The target in this test is Insulin-degrading enzyme (Homo sapiens) (UniProt P14735). Nature of the test: reversibility of cysteine-free IDE inhibition, late-stage follow-up, mechanism study for IDE inhibitor project, biochemical, cysteine-free mutant, FRET1 fluorogenic peptide (AID 624306). The note with it: recombinant cysteine-free IDE, FRET1 fluorescence. A digest of the protocol: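 System: Mutant insulin-degrading enzyme (IDE) | Input: Mutant IDE at 1 nM in the well | Also added: Substrate 1 µM | Dosing: Top compound dose 100 µM | Times: Kinetic reads every 2 min over 2 h, room temperature | Technique: Fluorescence at 335/385 nm | Controls: Vehicle (high) and no-enzyme (low) wells | Replication: Triplicate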
Chain of Insulin-degrading enzyme (Homo sapiens) (P14735 whole entry, looked up): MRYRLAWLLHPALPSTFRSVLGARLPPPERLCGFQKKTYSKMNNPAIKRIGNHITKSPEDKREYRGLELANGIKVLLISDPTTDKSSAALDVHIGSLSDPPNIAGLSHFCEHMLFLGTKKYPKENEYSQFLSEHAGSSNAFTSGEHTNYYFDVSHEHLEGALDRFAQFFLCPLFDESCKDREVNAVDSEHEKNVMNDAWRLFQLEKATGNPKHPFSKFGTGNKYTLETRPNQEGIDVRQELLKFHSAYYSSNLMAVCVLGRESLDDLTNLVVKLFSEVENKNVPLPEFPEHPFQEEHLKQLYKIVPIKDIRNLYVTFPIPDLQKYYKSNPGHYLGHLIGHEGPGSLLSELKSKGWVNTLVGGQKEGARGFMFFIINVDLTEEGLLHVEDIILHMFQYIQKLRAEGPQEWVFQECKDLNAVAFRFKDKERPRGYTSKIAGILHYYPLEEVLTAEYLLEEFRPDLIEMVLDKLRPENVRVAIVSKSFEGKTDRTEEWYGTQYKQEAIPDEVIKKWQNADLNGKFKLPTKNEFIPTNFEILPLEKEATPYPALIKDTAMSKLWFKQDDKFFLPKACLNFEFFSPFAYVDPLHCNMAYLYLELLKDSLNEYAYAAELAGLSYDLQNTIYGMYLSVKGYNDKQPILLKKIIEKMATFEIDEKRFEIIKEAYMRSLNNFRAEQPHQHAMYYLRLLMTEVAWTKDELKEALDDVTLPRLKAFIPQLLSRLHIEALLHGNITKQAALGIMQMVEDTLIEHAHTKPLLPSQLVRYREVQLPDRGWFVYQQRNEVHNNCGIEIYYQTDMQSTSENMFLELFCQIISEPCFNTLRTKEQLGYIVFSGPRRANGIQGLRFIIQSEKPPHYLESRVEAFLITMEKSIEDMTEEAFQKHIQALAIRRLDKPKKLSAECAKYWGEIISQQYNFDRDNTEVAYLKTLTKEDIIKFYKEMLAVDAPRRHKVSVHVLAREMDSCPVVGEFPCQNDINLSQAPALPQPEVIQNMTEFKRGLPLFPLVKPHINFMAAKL

As for `COc1cc(/C=C2\SC(=S)N(NC(C)=O)C2=O)ccc1OC(=O)c1ccco1`, the result was inactive.

As for `O=C(O)c1ccccc1NS(=O)(=O)c1cccc(-n2sc3ccccc3c2=O)c1`, the outcome was active.

On to `Cc1c(CCC(=O)NCCCn2ccnc2)c(=O)oc2cc3oc4c(c3cc12)CCCC4`, for which the result was inactive.

In the case of `O=C(Nc1cccc(C(F)(F)F)c1)c1csc(-c2ccncc2)n1`, the outcome was inactive.

Take `COc1cccc(-c2nnc(SCc3nc4ccccc4[nH]3)n2Cc2ccco2)c1`: the result was inactive.

On to `O=c1c2ccccc2sn1-c1cc(S(=O)(=O)N2CCOCC2)ccc1N1CCOCC1`, for which the outcome was active.

On to `Clc1cccc(-c2nnc(SCc3nc4ccccc4[nH]3)n2Cc2ccco2)c1`, for which the outcome was inactive.

With `Cn1c(=O)c(C(=O)CN2CCCc3ccccc32)c(N)n(Cc2ccccc2)c1=O`, the result was inactive.

On to `Cc1cccc(-c2nnc(SCc3nc4ccccc4[nH]3)n2Cc2ccco2)c1`, for which the outcome was inactive.

For `COc1ccc(C(=O)N2CCN(C(=O)C3COc4ccccc4O3)CC2)cc1OC` (stereo not given), the result was inactive.
